{
  "source": "paper PMC3448846",
  "about": "(European neuropsychopharmacology : the journal of the …, 2012)",
  "key": {"[1]": {"target": "α1β3γ2 GABAA receptors (Rattus norvegicus, UniProt P18508+P62813)", "sequence (P62813 28-455)": "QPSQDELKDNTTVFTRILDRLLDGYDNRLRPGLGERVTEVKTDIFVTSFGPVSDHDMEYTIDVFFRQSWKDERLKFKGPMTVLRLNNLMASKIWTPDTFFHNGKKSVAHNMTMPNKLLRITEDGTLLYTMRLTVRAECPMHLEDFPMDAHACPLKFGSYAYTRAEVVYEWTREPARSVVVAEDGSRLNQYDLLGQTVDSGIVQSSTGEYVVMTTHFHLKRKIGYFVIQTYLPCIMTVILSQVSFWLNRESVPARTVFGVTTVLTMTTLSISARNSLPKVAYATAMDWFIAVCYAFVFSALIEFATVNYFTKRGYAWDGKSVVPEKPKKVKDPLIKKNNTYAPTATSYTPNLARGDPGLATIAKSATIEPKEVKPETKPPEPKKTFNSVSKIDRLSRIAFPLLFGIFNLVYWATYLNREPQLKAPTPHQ", "sequence (P63079 26-473 partner)": "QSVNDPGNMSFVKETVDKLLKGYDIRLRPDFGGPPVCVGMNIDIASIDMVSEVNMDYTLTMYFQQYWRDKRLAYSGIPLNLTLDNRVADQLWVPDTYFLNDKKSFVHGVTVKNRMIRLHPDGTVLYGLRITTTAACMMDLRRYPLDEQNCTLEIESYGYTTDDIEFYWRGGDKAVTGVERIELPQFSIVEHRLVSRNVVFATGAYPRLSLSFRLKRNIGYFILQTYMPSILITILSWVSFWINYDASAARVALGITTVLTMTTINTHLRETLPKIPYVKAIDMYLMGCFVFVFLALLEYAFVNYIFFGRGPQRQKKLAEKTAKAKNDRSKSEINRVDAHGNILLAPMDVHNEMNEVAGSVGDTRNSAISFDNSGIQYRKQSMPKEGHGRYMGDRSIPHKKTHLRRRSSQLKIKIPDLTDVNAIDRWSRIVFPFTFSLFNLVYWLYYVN", "sequence (P18508 39-466)": "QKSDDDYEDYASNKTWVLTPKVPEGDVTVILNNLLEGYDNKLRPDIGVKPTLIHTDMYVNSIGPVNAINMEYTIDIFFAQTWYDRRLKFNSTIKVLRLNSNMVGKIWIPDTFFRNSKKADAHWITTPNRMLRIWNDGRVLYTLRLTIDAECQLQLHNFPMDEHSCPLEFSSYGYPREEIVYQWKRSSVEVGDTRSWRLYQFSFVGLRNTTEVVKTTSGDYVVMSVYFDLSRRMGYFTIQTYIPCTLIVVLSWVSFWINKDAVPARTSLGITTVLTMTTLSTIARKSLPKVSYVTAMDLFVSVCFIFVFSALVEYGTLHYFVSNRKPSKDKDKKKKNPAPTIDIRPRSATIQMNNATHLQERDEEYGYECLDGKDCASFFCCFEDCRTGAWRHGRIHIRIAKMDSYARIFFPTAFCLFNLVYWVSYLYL", "experiment": "Two electrode voltage clamp, modulation of EC3 GABA current in Xenopus oocytes", "type": "cell-based"}, "[2]": {"target": "α2β3γ2 GABAA receptors (Rattus norvegicus, UniProt P18508+P23576)", "sequence (P23576 29-451)": "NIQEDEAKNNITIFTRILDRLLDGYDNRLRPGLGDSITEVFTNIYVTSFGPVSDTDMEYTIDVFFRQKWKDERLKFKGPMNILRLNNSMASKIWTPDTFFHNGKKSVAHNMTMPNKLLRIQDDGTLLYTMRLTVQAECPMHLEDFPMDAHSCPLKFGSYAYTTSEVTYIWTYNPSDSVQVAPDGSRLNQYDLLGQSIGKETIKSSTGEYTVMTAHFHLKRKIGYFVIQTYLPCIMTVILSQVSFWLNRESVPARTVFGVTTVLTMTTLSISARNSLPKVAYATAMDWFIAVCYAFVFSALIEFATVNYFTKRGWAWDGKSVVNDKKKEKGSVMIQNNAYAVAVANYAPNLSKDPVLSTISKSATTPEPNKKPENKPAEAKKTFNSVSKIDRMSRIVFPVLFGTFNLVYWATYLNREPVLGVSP", "sequence (P63079 26-473 partner)": "as the sequence (P63079 26-473 partner) above", "sequence (P18508 39-466)": "as the sequence (P18508 39-466) above", "experiment": "Two electrode voltage clamp, modulation of EC3 GABA current in Xenopus oocytes", "type": "cell-based"}, "[3]": {"target": "α3β3γ2 GABAA receptors (Rattus norvegicus, UniProt P18508+P20236)", "sequence (P20236 29-493)": "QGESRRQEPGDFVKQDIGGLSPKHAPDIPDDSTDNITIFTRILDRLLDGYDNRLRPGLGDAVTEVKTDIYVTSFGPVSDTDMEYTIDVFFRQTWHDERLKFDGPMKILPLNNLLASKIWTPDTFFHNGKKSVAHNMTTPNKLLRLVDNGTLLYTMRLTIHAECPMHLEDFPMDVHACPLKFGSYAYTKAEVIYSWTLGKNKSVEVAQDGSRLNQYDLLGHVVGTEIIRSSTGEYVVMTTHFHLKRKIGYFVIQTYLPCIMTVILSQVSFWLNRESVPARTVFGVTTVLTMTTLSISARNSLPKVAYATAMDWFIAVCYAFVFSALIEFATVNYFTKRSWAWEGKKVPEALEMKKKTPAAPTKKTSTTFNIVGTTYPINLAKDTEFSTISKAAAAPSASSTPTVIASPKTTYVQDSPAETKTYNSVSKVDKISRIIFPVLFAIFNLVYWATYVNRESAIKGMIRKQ", "sequence (P63079 26-473 partner)": "as the sequence (P63079 26-473 partner) above", "sequence (P18508 39-466)": "as the sequence (P18508 39-466) above", "experiment": "Two electrode voltage clamp, modulation of EC3 GABA current in Xenopus oocytes", "type": "cell-based"}, "[4]": {"target": "α5β3γ2 GABAA receptors (Rattus norvegicus, UniProt P18508+P19969)", "sequence (P19969 32-464 limits assumed)": "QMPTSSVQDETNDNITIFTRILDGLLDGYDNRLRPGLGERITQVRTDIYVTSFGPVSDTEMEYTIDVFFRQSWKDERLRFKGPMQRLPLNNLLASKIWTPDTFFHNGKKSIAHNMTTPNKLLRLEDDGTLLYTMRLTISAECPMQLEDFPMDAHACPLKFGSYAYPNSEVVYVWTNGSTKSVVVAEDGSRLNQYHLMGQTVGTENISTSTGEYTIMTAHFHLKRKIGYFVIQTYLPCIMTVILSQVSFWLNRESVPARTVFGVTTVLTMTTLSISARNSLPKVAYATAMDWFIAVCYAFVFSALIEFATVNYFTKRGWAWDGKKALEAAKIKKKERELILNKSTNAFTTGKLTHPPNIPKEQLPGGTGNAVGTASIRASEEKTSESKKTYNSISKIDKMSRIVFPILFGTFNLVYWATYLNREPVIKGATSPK", "sequence (P63079 26-473 partner)": "as the sequence (P63079 26-473 partner) above", "sequence (P18508 39-466)": "as the sequence (P18508 39-466) above", "experiment": "Two electrode voltage clamp, modulation of EC3 GABA current in Xenopus oocytes", "type": "cell-based", "conditions": "for % of control current: EC3 GABA, α5β3γ2"}, "[5]": {"tested_on": "spatial learning and memory", "experiment": "Morris water maze", "type": "in vivo, male Wistar rats", "conditions": "for effect on Morris water-maze performance on its own: WYS8 0.2, 1 and 10 mg/kg i.p., β-CCt 5 mg/kg i.p.", "in_short": "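Male Wistar rats, 220–250 g, n=8/group, dosed i.p. in 85% water/14% propylene glycol/1% Tween 80 (sonicated) 20 min before each daily block for 5 acquisition days. Pool 200 cm wide with 23°C water; 15×10 cm platform 2 cm below the surface. Each block had 4 trials (max 120 s, 60 s interval, pseudorandom starts). Per-rat daily means were recorded. The probe trial measured target-region time and peripheral-ring distance.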"}, "[6]": {"experiment": "Quantification in rat brain tissue", "type": "in vivo, Wistar rats", "conditions": "Wistar, intraperitoneal, 10 mg/kg, total brain concentration, highest behaviorally tested dose"}, "[7]": {"target": "α1β3γ2 GABAA/BZ site", "conditions": "recombinant human receptors; ref Yin et al., 2010; cited from earlier work"}, "[8]": {"target": "α2β3γ2 GABAA/BZ site", "conditions": "α2 GABAA receptors; ref Yin et al., 2010; cited from earlier work"}, "[9]": {"target": "α3β3γ2 GABAA/BZ site", "conditions": "α3 GABAA receptors; ref Yin et al., 2010; cited from earlier work"}, "[10]": {"target": "α5β3γ2 GABAA/BZ site", "conditions": "α5 GABAA receptors; ref Yin et al., 2010; cited from earlier work"}, "[11]": {"tested_on": "α1 GABAA receptors", "conditions": "after 7 days of treatment, ref Wu et al., 1995, cited from earlier work"}, "[12]": {"tested_on": "spatial learning and memory", "conditions": "ref Savić et al, 2009, cited from earlier work"}, "[13]": {"conditions": "WYS8 0.2 and 10 mg/kg + DZP 2 mg/kg i.p."}},
  "note": "Like-named read-outs stand apart in the source and are kept apart here.",
  "data": [
    {"smiles": "CN1C(=O)CN=C(c2ccccc2)c2cc(Cl)ccc21", "note": "[DZP, diazepam, reference compound]", "values": [
      {"measurement": "remaining activity at 0.01 µM", "setting": "[1]; read-out: % of control current", "value": "136 ± 3", "unit": "%"},
      {"measurement": "remaining activity at 0.01 µM", "setting": "[2]; read-out: % of control current", "value": "193 ± 5", "unit": "%"},
      {"measurement": "remaining activity at 0.01 µM", "setting": "[3]; read-out: % of control current", "value": "167 ± 8", "unit": "%"},
      {"measurement": "remaining activity at 0.01 µM", "setting": "[4]; read-out: % of control current", "value": "160 ± 2", "unit": "%"},
      {"measurement": "total distance travelled during acquisition", "setting": "[5]; 2 mg/kg i.p., vs solvent-treated controls", "value": "significantly longer distances than solvent-treated controls during all five days"}
    ]},
    {"smiles": "C#Cc1cccc2c1[nH]c1cnc(C(=O)OC(C)(C)C)cc12", "note": "[WYS8, 8-ethynyl-β-carboline-3-carboxylate-t-butyl ester]", "values": [
      {"measurement": "potentiation", "setting": "[1]; at 100 nM, α1-subtype", "value": 40, "unit": "%"},
      {"measurement": "remaining activity at 0.01 µM", "setting": "[1]; read-out: % of control current", "value": "124 ± 3", "unit": "%"},
      {"measurement": "remaining activity at 0.1 µM", "setting": "[1]; read-out: % of control current", "value": "141 ± 5", "unit": "%"},
      {"measurement": "% of control current", "setting": "[2]; 10 nM compound, EC3 GABA, α2β3γ2", "value": "no significant stimulation"},
      {"measurement": "remaining activity at 0.1 µM", "setting": "[2]; read-out: % of control current", "value": "109 ± 2", "unit": "%"},
      {"measurement": "% of control current", "setting": "[3]; 10 nM compound, EC3 GABA, α3β3γ2", "value": "no significant stimulation"},
      {"measurement": "remaining activity at 0.1 µM", "setting": "[3]; read-out: % of control current", "value": "126 ± 7", "unit": "%"},
      {"measurement": "% of control current", "setting": "[4]; 10 nM compound", "value": "no significant stimulation"},
      {"measurement": "% of control current", "setting": "[4]; 100 nM compound", "value": "non-significant changes"},
      {"measurement": "modulation of EC3 GABA response", "setting": "[4]; 1 μM compound, α5 GABAA receptors", "value": "significant, though relatively small negative modulation"},
      {"measurement": "concentration at 20 min", "setting": "[6]", "value": "< 100", "unit": "nM"},
      {"measurement": "effect of addition to DZP on DZP's actions in the water maze", "setting": "[5]; WYS8 0.2, 1 and 10 mg/kg + DZP 2 mg/kg i.p.", "value": "did not generally affect the BZ’s actions"},
      {"measurement": "activity in the water maze when combined with β-CCt", "setting": "[5]; WYS8 0.2, 1 and 10 mg/kg + β-CCt 5 mg/kg i.p.", "value": "devoid of any activity"},
      {"measurement": "effect on Morris water-maze performance on its own", "setting": "[5]", "value": "no substantial effect"},
      {"measurement": "latency on the fourth day, combination with DZP vs DZP alone", "setting": "[5]; [13]", "value": "significantly longer latencies than those treated with DZP alone"},
      {"measurement": "total distance on the fourth day, combination with DZP vs DZP alone", "setting": "[5]; [13]", "value": "significantly longer distances than those treated with DZP alone"},
      {"measurement": "binding affinity at α1 GABAA receptors", "setting": "[7]", "value": "sub-nanomolar"},
      {"measurement": "Ki", "setting": "[8]", "value": 111, "unit": "nM"},
      {"measurement": "Ki", "setting": "[9]", "value": 102, "unit": "nM"},
      {"measurement": "Ki", "setting": "[10]", "value": 208, "unit": "nM"}
    ]},
    {"smiles": "CCN(CC)CCN1C(=O)CN=C(c2ccccc2F)c2cc(Cl)ccc21", "note": "[flurazepam]", "values": [
      {"measurement": "decrease of binding of radiolabelled zolpidem", "setting": "[11]; cerebellum", "value": 23, "unit": "%"},
      {"measurement": "decrease of binding of radiolabelled zolpidem", "setting": "[11]; hippocampus", "value": 14, "unit": "%"}
    ]},
    {"smiles": "CC(C)(C)OC(=O)c1cc2c(cn1)[nH]c1ccccc12", "note": "[β-CCt, t-butyl-β-carboline-3-carboxylate, reference compound]", "values": [
      {"measurement": "effect on Morris water-maze performance on its own", "setting": "[5]", "value": "no substantial effect"},
      {"measurement": "binding affinity at α1 GABAA receptors", "setting": "[7]", "value": "sub-nanomolar"},
      {"measurement": "effect on spatial learning deficits induced by DZP in the water maze", "setting": "[12]; acquisition", "value": "almost completely abolished"},
      {"measurement": "effect on spatial memory deficits induced by DZP, probe trial", "setting": "[12]", "value": "at least partially prevented"}
    ]}
  ]
}
